The source made the active and inactive calls.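 The calls were made as follows, unless noted: active = viability at or below 30% in both replicate assays; inconclusive = viability at or below 30% in just one of the two assays; inactive = the rest.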
How the values were obtained:
[1] = Her2 expression decrease, cell viability multiplex – SKBR3 breast tumor cells, AlphaScreen, ATP viability, primary screen (AID 461;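 active = Her2 level under about 52% in both replicate screens, with viability over 70% of control, limit read from the data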;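 as to Her2 level: lower value means less Her2 protein in the cells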;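 as to viability: percent of carrier control wells set as 100% viability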); conditions: SKBR3 Her2 protein level, 18-24 h, measured here: SKBR3 viability, ATP luminescence, at 10 µM
[2] = target: Receptor tyrosine-protein kinase erbB-2 (Homo sapiens) (UniProt P04626); assay: as above; conditions: 18-24 h, at 10 µM, stronger effect = lower value
[3] = reduced viability of SK-BR-3 breast cancer cells – cell-based, 24 h, human, pilot screen (AID 572;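 active = viability at or below 10% of carrier control in both of two separate runs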;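 also: compound exposure lasted between 18 and 24 h rather than exactly 24 h; 100% = carrier-treated control wells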); conditions: SK-BR-3 viability, CellTiter-Glo luminescence, at 10 µM, stronger effect = lower value
[4] = HUVEC growth inhibition – cell-based, human, primary screen (AID 575); conditions: HUVEC proliferation, CellTiter-Glo luminescence, 72 h; at 10 µM; stronger effect = lower value;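 also: 100% = median of untreated cell wells with 0.1% DMSO on each plate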
Outline: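 Test system – primary HUVEC, no more than 12 passages · Dosing – one dose, 10 µM final, 0.1% DMSO · Times – 72 h treatment at 37 °C · Measured by – ATP-based CellTiter-Glo luminescent read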

[5] = H69AR cell proliferation blockers – human, duplicate replicates, primary screen (AID 580;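 active = viability at or under a set limit in both replicates, limit being median viability minus 3 SD, cut at about 48% in these data, passing the limit was not always enough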;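 also: 100% = mean luminescence of untreated wells and 0% = no signal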); conditions: H69AR lung tumor cells viability, ATP luminescence, 72 h; at 10 µM; stronger effect = lower value
[6] = MRP1 drug-resistance reversers in H69AR cells – cell-based, doxorubicin co-treatment, pilot screen (AID 601;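 active = viability loss from added drug above about 55%, and viability with drug at most 40%, in both replicates, limit read from the data, passing the limit was not always enough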); conditions: CellTiter-Glo, 72 h, at 10 µM; for differential viability (reversal): stronger effect = higher value
[7] = yeast transport mutant growth inhibition pilot in 384-well plates, post-Golgi transport modulator project (AID 636; in the data active = inhibition above about 31%); conditions: absorbance 615 nm, about 18 h, stronger effect = higher value
[8] = growth suppression of yeast trafficking mutant, preliminary HTS, modulators of trafficking downstream of Golgi apparatus project, 1536-format plate, OD 615 nm (AID 637; in the data active = inhibition above about 30%); conditions: yeast transport mutant growth, absorbance 615 nm, 18 h; stronger effect = higher value
[9] = H69AR cells + 2 uM doxorubicin, measured here: viability with 2 uM doxorubicin, stronger effect = lower value
[10] = H69AR cells, compound alone cytotoxicity

Chain of Receptor tyrosine-protein kinase erbB-2 (Homo sapiens) (P04626 whole entry, looked up): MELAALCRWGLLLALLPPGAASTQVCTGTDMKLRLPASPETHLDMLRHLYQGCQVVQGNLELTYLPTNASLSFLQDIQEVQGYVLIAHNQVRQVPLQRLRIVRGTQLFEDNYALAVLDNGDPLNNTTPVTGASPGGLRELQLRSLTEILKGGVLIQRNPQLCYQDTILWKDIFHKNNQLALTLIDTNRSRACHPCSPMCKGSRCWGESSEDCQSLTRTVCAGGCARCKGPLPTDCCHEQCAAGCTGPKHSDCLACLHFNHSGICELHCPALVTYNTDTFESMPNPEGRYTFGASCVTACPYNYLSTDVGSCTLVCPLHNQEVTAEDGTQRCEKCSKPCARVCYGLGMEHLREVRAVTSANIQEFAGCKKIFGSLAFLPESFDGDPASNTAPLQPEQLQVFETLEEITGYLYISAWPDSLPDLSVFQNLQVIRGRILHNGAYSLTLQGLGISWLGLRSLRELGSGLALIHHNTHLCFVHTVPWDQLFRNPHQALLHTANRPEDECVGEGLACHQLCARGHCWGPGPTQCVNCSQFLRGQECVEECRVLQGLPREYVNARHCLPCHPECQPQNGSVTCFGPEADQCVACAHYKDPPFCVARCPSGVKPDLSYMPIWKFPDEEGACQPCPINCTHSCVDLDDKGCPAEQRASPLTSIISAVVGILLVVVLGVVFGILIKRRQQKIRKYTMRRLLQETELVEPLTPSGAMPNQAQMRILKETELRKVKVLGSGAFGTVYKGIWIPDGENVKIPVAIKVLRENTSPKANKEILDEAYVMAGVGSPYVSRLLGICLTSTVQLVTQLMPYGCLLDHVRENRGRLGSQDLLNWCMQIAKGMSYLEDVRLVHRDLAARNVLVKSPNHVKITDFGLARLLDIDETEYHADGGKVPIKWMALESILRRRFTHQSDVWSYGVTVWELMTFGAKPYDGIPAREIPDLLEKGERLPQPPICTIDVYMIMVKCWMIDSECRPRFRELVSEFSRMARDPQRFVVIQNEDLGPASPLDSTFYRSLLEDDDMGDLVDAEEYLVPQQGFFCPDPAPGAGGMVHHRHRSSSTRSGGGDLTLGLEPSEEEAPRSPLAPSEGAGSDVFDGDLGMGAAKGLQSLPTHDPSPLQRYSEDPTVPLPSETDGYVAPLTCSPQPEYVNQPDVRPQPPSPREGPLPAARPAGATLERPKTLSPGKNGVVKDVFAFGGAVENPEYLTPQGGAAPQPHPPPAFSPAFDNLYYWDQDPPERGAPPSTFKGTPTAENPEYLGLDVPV

SMILES | viability [1] [%] | Her2 level [2] | viability [3] | viability [4] | viability [5] | differential viability (reversal) ([6]; H69AR cells + 2 uM doxorubicin) | viability [6, 9] [%] | viability [6, 10] [%] | inhibition [7] | inhibition [8]
O=c1c2c(nc3nc(COc4ccccc4)[nH]n13)CCC2 | 103 | 103% (inactive) | 103% (inactive) | 99.5% (inactive) | 101% (inactive) | 10.9% (inactive) | 90.2 | 101 | -4.8% (inactive) | 3.23% (inactive)
Cc1cc(C)c(NC(=O)C2CCCN2CCO)c(C)c1 (stereo not given) | 83 | 135% (inactive) | 83% (inactive) | 108% (inactive) | 86.5% (inactive) | -3.78% (inactive) | 90.3 | 86.5 | 0.79% (inactive) | -8.69% (inactive)
CC(=O)N1CCN(Cc2ccc(Br)s2)CC1 | 93.5 | 88% (inactive) | 93.5% (inactive) | 86.3% (inactive) | 99.3% (inactive) | 11.1% (inactive) | 88.3 | 99.3 | -3.51% (inactive) | -1.31% (inactive)
CCCS(=O)(=O)N1CCCC(C(=O)N2CCC(Cc3ccccc3)CC2)C1 (stereo not given) | 91.5 | 96.5% (inactive) | 91.5% (inactive) | 85.9% (inactive) | 98.7% (inactive) | 1.65% (inactive) | 97.1 | 98.7 | -1.32% (inactive) | 4.92% (inactive)
c1ccc(Cn2nnc3c(N4CCC5(CC4)OCCO5)ncnc32)cc1 | 105 | 92.5% (inactive) | 105% (inactive) | 103% (inactive) | 90.7% (inactive) | -8.68% (inactive) | 99.3 | 90.7 | -1.05% (inactive) | 4.03% (inactive)
CCOc1ccccc1CN1C(=O)c2ccccc2C1C(=O)NCC1CCCO1 (stereo not given) | 104 | 104% (inactive) | 104% (inactive) | 98.3% (inactive) | 101% (inactive) | -4.52% (inactive) | 105 | 101 | -1.47% (inactive) | -0.32% (inactive)
Cc1ccc(NC2=NC(c3ccccc3)n3c(nc(C)cc3=O)N2)cc1 (stereo not given) | 86.5 | 82% (inactive) | 86.5% (inactive) | 93.5% (inactive) | 88.5% (inactive) | 11.3% (inactive) | 77.2 | 88.5 | -2.11% (inactive) | 2.55% (inactive)
O=C(CSc1nnc(-c2cccnc2)o1)OC1CCCCC1 | 110 | 110% (inactive) | 110% (inactive) | 95.8% (inactive) | 101% (inactive) | 13.2% (inactive) | 87.9 | 101 | -7.87% (inactive) | 0.48% (inactive)
O=C(NCC(c1cccnc1)N1CCN(c2ccc(F)cc2)CC1)c1ccc(F)cc1 (stereo not given) | 90 | 86.5% (inactive) | 90% (inactive) | 103% (inactive) | 92.7% (inactive) | 1.7% (inactive) | 91 | 92.7 | -3.11% (inactive) | 8.25% (inactive)
O=C(Nc1ccccc1N1CCN(c2ccc(F)cc2)CC1)c1ccccc1 | 95 | 96% (inactive) | 95% (inactive) | 78.5% (inactive) | 93.8% (inactive) | 9.15% (inactive) | 84.6 | 93.8 | -5.87% (inactive) | 4.13% (inactive)
NC(=O)CSc1nnc(-c2cc3ccccc3o2)n1Cc1ccccc1 | 92.5 | 81.5% (inactive) | 92.5% (inactive) | 104% (inactive) | 90.3% (inactive) | -1.59% (inactive) | 91.8 | 90.3 | -6.05% (inactive) | 0.67% (inactive)
Cc1cccc(-n2nnc(C(=O)NCc3ccccc3)c2N)c1 | 110 | 84.5% (inactive) | 110% (inactive) | 102% (inactive) | 90.4% (inactive) | 3.36% (inactive) | 87 | 90.4 | 0.92% (inactive) | -3.45% (inactive)
CC(C)C1Cc2c(C#N)c(N)sc(=S)c2CO1 (stereo not given) | 85 | 108% (inactive) | 85% (inactive) | 64.2% (inactive) | 93.9% (inactive) | -2.34% (inactive) | 96.2 | 93.9 | -4.03% (inactive) | -2.13% (inactive)
O=C(Nc1cccnc1)c1cccc(NC(=O)c2ccco2)c1 | 97.5 | 85% (inactive) | 97.5% (inactive) | 94.4% (inactive) | 89.9% (inactive) | 0.575% (inactive) | 89.3 | 89.9 | -1.56% (inactive) | 4.1% (inactive)
CCOc1ccc(CSC(CC(=O)O)C(=O)O)cc1 (stereo not given) | 90 | 83.5% (inactive) | 90% (inactive) | 84.1% (inactive) | 84.2% (inactive) | -2.67% (inactive) | 86.8 | 84.2 | -3.29% (inactive) | 0.55% (inactive)
CCOc1ccc(-c2nnc(N)s2)cc1 | 95 | 90.5% (inactive) | 95% (inactive) | 96.3% (inactive) | 118% (inactive) | 25.6% (inactive) | 92.3 | 118 | 0.67% (inactive) | -1.29% (inactive)

SMILES | viability [1] [%] | Her2 level [2] | viability [3] | viability [4] | viability [5] | differential viability (reversal) ([6]; H69AR cells + 2 uM doxorubicin) | viability [6, 9] [%] | viability [6, 10] [%] | inhibition [7] | inhibition [8]
O=C(CSc1nnc(-c2cccnc2)o1)Nc1ccccn1 | 92.5 | 102% (inactive) | 92.5% (inactive) | 94% (inactive) | 94.4% (inactive) | 7.92% (inactive) | 86.5 | 94.4 | 0.68% (inactive) | 31.8% (active)
FC(F)(F)c1cc(-c2ccccc2)nc(N2CCCCC2)n1 | 101 | 102% (inactive) | 101% (inactive) | 101% (inactive) | 98.1% (inactive) | -3% (inactive) | 101 | 98.1 | -4.53% (inactive) | 5.57% (inactive)
CC(=O)c1c(C)oc2ccc(NS(=O)(=O)c3ccc(O)c(C(=O)O)c3)cc12 | 92 | 78.5% (inactive) | 92% (inactive) | 105% (inactive) | 94% (inactive) | 3.09% (inactive) | 90.9 | 94 | -6.22% (inactive) | 0.79% (inactive)
COc1nc(N2CCOCC2)nc(-n2cccc2)n1 | 94.5 | 86.5% (inactive) | 94.5% (inactive) | 90.6% (inactive) | 87.4% (inactive) | 13.8% (inactive) | 73.6 | 87.4 | -4.08% (inactive) | -5.09% (inactive)
CCOC(=O)CSc1nc2cc(C(=O)NCc3ccco3)ccc2c(=O)n1-c1ccc(F)cc1 | 86.5 | 105% (inactive) | 86.5% (inactive) | 71.4% (inactive) | 87.5% (inactive) | 12% (inactive) | 75.6 | 87.5 | -0.93% (inactive) | 12.8% (inactive)
O=C(c1ccccc1Cl)N1CCc2ccccc2C1 | 97 | 75% (inactive) | 97% (inactive) | 97.1% (inactive) | 83% (inactive) | 1.55% (inactive) | 81.5 | 83 | -8.49% (inactive) | -5.4% (inactive)
O=c1c2ccccc2cnn1-c1nc2ccccc2s1 | 91 | 73% (inactive) | 91% (inactive) | 63.6% (inactive) | 81.6% (inactive) | 0.15% (inactive) | 81.4 | 81.6 | -7.3% (inactive) | -3.33% (inactive)
COC(=O)C1=C(C)NC(C)=C(C(=O)OC)C1c1cc2cc(C)ccc2[nH]c1=O | 103 | 66% (inactive) | 103% (inactive) | 84.6% (inactive) | 79.4% (inactive) | 6.74% (inactive) | 72.6 | 79.4 | -3.29% (inactive) | 3.45% (inactive)
CCOc1ccccc1NC(=O)N1CCCC1C(=O)Nc1nnc(CC)s1 (stereo not given) | 94 | 88% (inactive) | 94% (inactive) | 89.7% (inactive) | 109% (inactive) | 20% (inactive) | 88.8 | 109 | -5.95% (inactive) | -0.83% (inactive)
CCC(=O)c1ccc(OCC(O)CN2CCN(S(=O)(=O)N3CCCCC3)CC2)cc1 (stereo not given) | 91 | 82% (inactive) | 91% (inactive) | 105% (inactive) | 110% (inactive) | 18.1% (inactive) | 92.2 | 110 | -3.33% (inactive) | 3.44% (inactive)
COc1ccc(NC2c3ncccc3C(=O)N2Cc2ccccc2)c(OC)c1 (stereo not given) | 101 | 85.5% (inactive) | 101% (inactive) | 93.8% (inactive) | 95.8% (inactive) | 4.3% (inactive) | 91.5 | 95.8 | -1.56% (inactive) | 1.75% (inactive)
COc1cc(OC)cc(-c2nnc(Nc3nc4c(F)cccc4s3)o2)c1 | 95.5 | 74% (inactive) | 95.5% (inactive) | 5.89% (active) | 69.4% (inactive) | -17.9% (inactive) | 87.3 | 69.4 | -5.07% (inactive) | 13.4% (inactive)
O=C(Nc1cccc(Cl)c1)N1CCN(c2ncccn2)CC1 | 100 | 94.5% (inactive) | 100% (inactive) | 124% (inactive) | 104% (inactive) | 17.4% (inactive) | 86.7 | 104 | 0.27% (inactive) | -6.51% (inactive)
Cc1ccc(Nc2cc(C)nc3ncnn23)c(Cl)c1 | 85 | 88.5% (inactive) | 85% (inactive) | 87% (inactive) | 97% (inactive) | 12.2% (inactive) | 84.9 | 97 | -3.33% (inactive) | -2.3% (inactive)
O=C1C2C3C=CC(C3)C2C(=O)N1Cc1ccccc1 (stereo not given) | 93.5 | 114% (inactive) | 93.5% (inactive) | 116% (inactive) | 89.6% (inactive) | 9.27% (inactive) | 80.3 | 89.6 | -3.47% (inactive) | 2.95% (inactive)
CC1(C)CC(CCNC(=O)c2ccco2)CC(C)(C)N1 | 106 | 92% (inactive) | 106% (inactive) | 84.2% (inactive) | 98.8% (inactive) | 2.95% (inactive) | 95.8 | 98.8 | -3.73% (inactive) | -4.76% (inactive)

— PubChem BioAssay
